Data reported in ChEMBL document CHEMBL1158610, “5-arylamino-1,2,4-triazin-6(1H)-one CRF1 receptor antagonists” (Bioorg Med Chem Lett, 2010).
pIC50: −log10 of the molar value.

Each compound was assayed on Liver microsomes (assay: Metabolic stability in human liver microsome assessed as compound remaining).
Type: ADME
`Cc1cn([C@H](C)C2CC2)c(=O)c(Nc2c(Cl)cc(OC(F)F)cc2Cl)n1` showed a Stability of 71%.
`COc1ccc(Nc2nc(C)nn([C@H](C)C3CC3)c2=O)c(C(F)(F)F)n1` was tested, and the Stability was 85%.

The compounds below were run on Liver microsomes (assay: Metabolic stability in rat liver microsome assessed as compound remaining).
Type: ADME
In the case of `Cc1cn([C@H](C)C2CC2)c(=O)c(Nc2c(Cl)cc(OC(F)F)cc2Cl)n1`, the Stability was 12%.
Compound `COc1ccc(Nc2nc(C)nn([C@H](C)C3CC3)c2=O)c(C(F)(F)F)n1` has a Stability of 37%.

The compounds below were run against T1, Corticotropin-releasing factor receptor 1 (Rattus norvegicus, UniProt P35353) (assay: Displacement of [125I]Tyr-ovine CRF from rat CRF1 receptor).
T1 sequence (P35353 whole entry): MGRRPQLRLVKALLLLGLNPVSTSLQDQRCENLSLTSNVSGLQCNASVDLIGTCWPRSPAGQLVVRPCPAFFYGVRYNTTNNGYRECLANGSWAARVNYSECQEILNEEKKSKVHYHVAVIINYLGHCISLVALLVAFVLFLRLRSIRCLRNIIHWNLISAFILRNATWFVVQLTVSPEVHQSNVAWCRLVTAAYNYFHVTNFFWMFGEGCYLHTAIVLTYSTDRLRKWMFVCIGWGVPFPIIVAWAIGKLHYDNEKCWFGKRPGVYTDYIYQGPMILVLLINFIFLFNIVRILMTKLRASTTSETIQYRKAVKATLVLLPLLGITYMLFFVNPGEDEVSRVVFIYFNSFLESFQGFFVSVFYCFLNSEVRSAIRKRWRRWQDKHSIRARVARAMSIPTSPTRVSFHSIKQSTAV
In short: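 Rat frontal cortex homogenate; inhibition of specific [¹²⁵I]Tyr-ovine-CRF binding measured across a titration of test compound to give IC50. Values are means of three experiments, with standard deviation.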
`CCOc1ccc(Nc2nc(C)nn(C(CC)C3CC3)c2=O)c(C(F)(F)F)n1` (configuration not stated) showed a pIC50 of 8.44.
With `Cc1nc(Nc2c(Cl)cc(C(F)(F)F)nc2Cl)c(=O)n(C(C)C2CC2)n1` (configuration not stated) the pIC50 was 6.59.
Work on `COc1cc(Cl)c(Nc2nc(C)nn(C(C)C3CC3)c2=O)c(Cl)c1` (configuration not stated) yielded a pIC50 of 7.82.
In the case of `COCC(C1CC1)n1nc(C)nc(Nc2c(Cl)cc(OC(F)(F)F)cc2Cl)c1=O` (configuration not stated), the pIC50 was 7.96.
Work on `Cc1nc(Nc2cc(C(F)(F)F)c(C#N)cc2Cl)c(=O)n(C(C)C2CC2)n1` (configuration not stated) yielded a pIC50 of 5.48.
In the case of `COc1cc(C)c(Nc2nc(C)nn(C(C)C3CC3)c2=O)c(C)c1` (configuration not stated), the pIC50 was 7.17.
For `COCC(C1CC1)n1nc(C)nc(Nc2c(Cl)cc(OC(F)F)cc2Cl)c1=O` (configuration not stated), the pIC50 was 8.20.
`COC[C@H](C1CC1)n1nc(C)nc(Nc2ccc(OC)nc2C(F)(F)F)c1=O` gave a pIC50 of 7.82.
`Cc1nc(Nc2c(C)cc(Cl)cc2Cl)c(=O)n(C(C)C2CC2)n1` (configuration not stated) was tested, and the pIC50 was 7.48.
For `Cc1nc(Nc2cc(C)c(C#N)cc2C)c(=O)n(C(C)C2CC2)n1` (configuration not stated), the pIC50 was 7.22.
`Cc1nc(Nc2cc(Cl)c(C#N)cc2Cl)c(=O)n(C(C)C2CC2)n1` (configuration not stated) gave a pIC50 of 6.57.
`Cc1nc(Nc2c(Cl)cc(OC(F)F)cc2Cl)c(=O)n([C@@H](C)C2CC2)n1` showed a pIC50 of 8.14.
`Cc1nc(Nc2c(Cl)cc(C(F)(F)F)cc2Cl)c(=O)n(C(C)C2CC2)n1` (configuration not stated) showed a pIC50 of 7.85.
`CCOc1cc(C)c(Nc2nc(C)nn(C(C)C3CC3)c2=O)cc1C` (configuration not stated) showed a pIC50 of 7.55.
Work on `COC[C@@H](C1CC1)n1nc(C)nc(Nc2c(Cl)cc(OC)cc2Cl)c1=O` yielded a pIC50 of 7.16.
With `COCC(C1CC1)n1nc(C)nc(Nc2c(Cl)cc(C(F)(F)F)cc2Cl)c1=O` (configuration not stated) the pIC50 was 7.96.
For `COc1cc(C)c(Nc2nc(C)nn(C(C)C3CC3)c2=O)cc1C` (configuration not stated), the pIC50 was 8.30.
Compound `COC[C@@H](C1CC1)n1nc(C)nc(Nc2cc(C)c(OC(F)F)nc2C)c1=O` has a pIC50 of 8.96.
Work on `COc1nc(C)c(Nc2nc(C)nn(C(C)C3CC3)c2=O)cc1C` (configuration not stated) yielded a pIC50 of 7.59.
For `CCC(C1CC1)n1nc(C)nc(Nc2cc(C)c(OC)nc2C(F)(F)F)c1=O` (configuration not stated), the pIC50 was 8.57.
`COc1cc(Nc2nc(C)nn(C(C)C3CC3)c2=O)c(C)cc1C#N` (configuration not stated) was tested, and the pIC50 was 7.03.
Compound `Cc1nc(Nc2c(Cl)cc(S(C)(=O)=O)cc2Cl)c(=O)n(C(C)C2CC2)n1` (configuration not stated) has a pIC50 of 7.70.
Compound `CCOc1ccc(Nc2nc(C)nn([C@@H](C)C3CC3)c2=O)c(C(F)(F)F)n1` has a pIC50 of 7.64.
In the case of `CCC(C1CC1)n1nc(C)nc(Nc2c(Cl)cc(OC(F)F)cc2Cl)c1=O` (configuration not stated), the pIC50 was 8.68.
`COC[C@@H](C1CC1)n1nc(C)nc(Nc2c(Cl)cc(OC(F)F)cc2Cl)c1=O` was tested, and the pIC50 was 7.64.
In the case of `COC[C@@H](C1CC1)n1nc(C)nc(Nc2ccc(OC)nc2C(F)(F)F)c1=O`, the pIC50 was 8.64.
In the case of `COc1nc(C)c(Nc2nc(C)nn(C(C)C3CC3)c2=O)c(OC)n1` (configuration not stated), the pIC50 was 5.96.
Work on `Cc1cc(C)c(Nc2nc(C)nn(C(C)C3CC3)c2=O)c(C)c1` (configuration not stated) yielded a pIC50 of 7.72.
With `COCC(C1CC1)n1nc(C)nc(Nc2ccc(OC)nc2C(F)(F)F)c1=O` (configuration not stated) the pIC50 was 8.43.
`COC[C@H](C1CC1)n1nc(C)nc(Nc2cc(C)c(OC(F)F)nc2C)c1=O` gave a pIC50 of 8.19.
For `Cc1nc(Nc2c(Cl)cc(C#N)c(Cl)c2Cl)c(=O)n(C(C)C2CC2)n1` (configuration not stated), the pIC50 was 8.00.
Work on `Cc1nc(Nc2c(Cl)cc(OC(F)F)cc2Cl)c(=O)n([C@H](C)C2CC2)n1` yielded a pIC50 of 7.89.
With `COC[C@H](C1CC1)n1nc(C)nc(Nc2c(Cl)cc(OC(F)F)cc2Cl)c1=O` the pIC50 was 8.36.
For `COc1cc(Cl)c(Nc2nc(C)nn([C@@H](C)C3CC3)c2=O)c(Cl)c1`, the pIC50 was 8.12.
For `COc1cc(Cl)c(Nc2nc(C)nn([C@H](C)C3CC3)c2=O)c(Cl)c1`, the pIC50 was 8.08.
Work on `COC[C@H](C1CC1)n1nc(C)nc(Nc2c(Cl)cc(OC)cc2Cl)c1=O` yielded a pIC50 of 8.14.
Work on `COc1ccc(Nc2nc(C)nn([C@@H](C)C3CC3)c2=O)c(C(F)(F)F)n1` yielded a pIC50 of 7.92.
Compound `CCOc1ccc(Nc2nc(C)nn(C(C)C3CC3)c2=O)c(C(F)(F)F)n1` (configuration not stated) has a pIC50 of 7.92.
With `CCC(C1CC1)n1nc(C)nc(Nc2c(Cl)cc(C(F)(F)F)cc2Cl)c1=O` (configuration not stated) the pIC50 was 8.20.
For `Cc1nc(Nc2c(Cl)cc(OC(F)(F)F)cc2Cl)c(=O)n(C(C)C2CC2)n1` (configuration not stated), the pIC50 was 7.41.
Compound `CCOc1ccc(Nc2nc(C)nn([C@H](COC)C3CC3)c2=O)c(C(F)(F)F)n1` has a pIC50 of 7.57.
With `CCC(C1CC1)n1nc(C)nc(Nc2ccc(OC)nc2C(F)(F)F)c1=O` (configuration not stated) the pIC50 was 8.43.
In the case of `CCC(C1CC1)n1nc(C)nc(Nc2cc(C)c(OC)nc2C)c1=O` (configuration not stated), the pIC50 was 8.19.
`Cc1nc(Nc2c(Cl)cc(OC(F)F)cc2Cl)c(=O)n(C(C)C2CC2)n1` (configuration not stated) showed a pIC50 of 8.00.
With `CCOc1ccc(Nc2nc(C)nn([C@H](C)C3CC3)c2=O)c(C(F)(F)F)n1` the pIC50 was 8.07.
`CCC(C1CC1)n1nc(C)nc(Nc2cc(C)c(OC)cc2C)c1=O` (configuration not stated) gave a pIC50 of 9.05.
`COc1ccc(Nc2nc(C)nn(C(C)C3CC3)c2=O)c(C(F)(F)F)n1` (configuration not stated) showed a pIC50 of 8.17.
Work on `COc1ccc(Nc2nc(C)nn([C@H](C)C3CC3)c2=O)c(C(F)(F)F)n1` yielded a pIC50 of 8.46.
`CCC(C1CC1)n1nc(C)nc(Nc2cc(OC)c(C#N)cc2C)c1=O` (configuration not stated) showed a pIC50 of 7.89.
Compound `COCC(C1CC1)n1nc(C)nc(Nc2c(Cl)cc(OC)cc2Cl)c1=O` (configuration not stated) has a pIC50 of 8.20.
In the case of `CCC(C1CC1)n1nc(C)nc(Nc2cc(C)c(C#N)cc2C)c1=O` (configuration not stated), the pIC50 was 8.03.
`CCOc1ccc(Nc2nc(C)nn(C(COC)C3CC3)c2=O)c(C(F)(F)F)n1` (configuration not stated) showed a pIC50 of 8.52.
In the case of `CCOc1ccc(Nc2nc(C)nn([C@@H](COC)C3CC3)c2=O)c(C(F)(F)F)n1`, the pIC50 was 8.62.
Work on `COCC(C1CC1)n1nc(C)nc(Nc2cc(C)c(OC(F)F)nc2C)c1=O` (configuration not stated) yielded a pIC50 of 8.96.
For `COCC(C1CC1)n1nc(C)nc(Nc2cc(C)c(OC)nc2C)c1=O` (configuration not stated), the pIC50 was 7.70.
With `COCC(C1CC1)n1nc(C)nc(Nc2c(C)cc(OC)cc2C)c1=O` (configuration not stated) the pIC50 was 7.29.

These compounds were tested against T2, Corticotropin-releasing factor receptor 1 (Rattus norvegicus) (UniProt P35353) (assay: Displacement of [125]sauvagin from CRF1 receptor in rat parietal cortex).
T2 sequence (whole entry): T1 sequence (P35353 whole entry)
Compound `CCC(C1CC1)n1nc(C)nc(Nc2cc(C)c(OC)cc2C)c1=O` (configuration not stated) has an Activity of 64%.
`CCOc1ccc(Nc2nc(C)nn(C(COC)C3CC3)c2=O)c(C(F)(F)F)n1` (configuration not stated) gave an Activity of 46%.
